The source made the active and inactive calls. The calls are words filed in the database; no cut-off is given here.
How the values were obtained:
Jurkat [1] = experiment: Anti-inflammatory activity in PMA/ionomycin stimulated human Jurkat T cells assessed as reduction in IL-2 secretion at 20 uM preincubated for 20 mins followed by PMA/ionomycin stimulation measured after 12 hrs by ELISA; type: functional, cell-based
Method in brief: (§1)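 Jurkat T cells seeded at 1 × 10^5 cells/well and pretreated with compound for 20 min, then stimulated with PMA (40 nM) plus ionomycin (1 μM) for 12 h at 37 °C. DMSO was the negative control and FK506 (100 nM) the positive control. IL-2 in 100 μL supernatant was measured by sandwich ELISA with streptavidin detector and TMB substrate, read at 450 nm.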

Jurkat [2] = experiment: Cytotoxicity against human Jurkat T cells assessed as reduction in cell viability after 72 hrs by alamar blue assay; type: cell-based
Method in brief: (§2)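 Cells seeded at 2 × 10^4 cells/well and exposed to compound for 72 h. DMSO was the negative control and doxorubicin the positive control. AlamarBlue (1:10 dilution) was then added for 4 h at 37 °C, and absorbance was read at 590 nm.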

Jurkat [3] = experiment: Anti-inflammatory activity in PMA/ionomycin stimulated human Jurkat T cells assessed as reduction in IL-2 secretion preincubated for 20 mins followed by PMA/ionomycin stimulation measured after 12 hrs by ELISA; type: functional, cell-based; method in brief: as §1
HeLa = experiment: Cytotoxicity against human HeLa cells assessed as reduction in cell viability after 72 hrs by alamar blue assay; type: cell-based; method in brief: as §2
K562 = experiment: Cytotoxicity against human K562 cells assessed as reduction in cell viability after 72 hrs by alamar blue assay; type: cell-based; details: K562, 72 h; method in brief: as §2

Row | Structure (SMILES) | Activity (Jurkat [1]) | IC50 (Jurkat [2]) | IC50 (Jurkat [3]) | IC50 (HeLa) | IC50 (K562)
1 | CC(C)[C@H](NC(=O)c1cc(O)c2c(c1)C(=O)c1cc(O)c(Cl)c(O)c1C2=O)C(=O)O | Active | > 10 µM | 5.1 µM | > 10 µM | > 10 µM
2 | CC(C)C[C@H](NC(=O)c1cc(O)c2c(c1)C(=O)c1cc(O)c(Cl)c(O)c1C2=O)C(=O)O | Active | > 10 µM | – | > 10 µM | > 10 µM
3 | O=C1c2cc(CO)cc(O)c2C(=O)c2c1cc(O)c(Cl)c2O | – | > 10 µM | – | > 10 µM | > 10 µM
4 | CCC(C)[C@H](NC(=O)c1cc(O)c2c(c1)C(=O)c1cc(O)cc(O)c1C2=O)C(=O)OC (some centres undefined) | Active | > 10 µM | 12 µM | > 10 µM | > 10 µM
5 | CCC(C)[C@H](NC(=O)c1cc(O)c2c(c1)C(=O)c1cc(O)cc(O)c1C2=O)C(=O)O (some centres undefined) | Active | > 10 µM | 5.4 µM | > 10 µM | > 10 µM
6 | C[C@H](NC(=O)c1cc(O)c2c(c1)C(=O)c1cc(O)cc(O)c1C2=O)C(=O)O | Active | > 10 µM | – | > 10 µM | > 10 µM
7 | CCC(C)[C@H](NC(=O)c1cc(O)c2c(c1)C(=O)c1cc(O)c(Cl)c(O)c1C2=O)C(=O)O (some centres undefined) | Active | > 10 µM | – | > 10 µM | > 10 µM
8 | O=C(O)c1cc(O)c2c(c1)C(=O)c1cc(O)cc(O)c1C2=O [EMODIC ACID] | Active | > 10 µM | – | > 10 µM | > 10 µM
9 | C=CC[C@@H]1/C=C(\C)C[C@H](C)C[C@H](OC)[C@H]2O[C@@](O)(C(=O)C(=O)N3CCCC[C@H]3C(=O)O[C@H](/C(C)=C/[C@@H]3CC[C@@H](O)[C@H](OC)C3)[C@H](C)[C@@H](O)CC1=O)[C@H](C)C[C@@H]2OC [TACROLIMUS ANHYDROUS] | – | – | 5.8 µM | – | –
10 | CC(C)[C@H](NC(=O)c1cc(O)c2c(c1)C(=O)c1cc(O)cc(O)c1C2=O)C(=O)O | Active | > 10 µM | – | > 10 µM | > 10 µM
11 | COC(=O)[C@@H](NC(=O)c1cc(O)c2c(c1)C(=O)c1cc(O)cc(O)c1C2=O)C(C)C | Active | > 10 µM | 4.1 µM | > 10 µM | > 10 µM
